Measurements taken from ChEMBL document CHEMBL4823270, “A first-in-class anticancer dual HDAC2/FAK inhibitors bearing hydroxamates/benzamides capped by pyridinyl-1,2,4-triazoles” (Eur J Med Chem, 2021).
The source made the active and inactive calls. The calls are words filed in the database; no cut-off is given here.

Assays:
A498 [1] = assay: Growth inhibition of human A498 cells at 10 uM incubated for 24 hrs by MTT assay relative to control; format: functional; conditions: read-out: GI
In short: (§1)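 Cells seeded at 1 × 10^4 per well, cultured overnight, then exposed to 10 μM compound or DMSO (negative control) for 24 h. After a PBS wash, MTT (2 mg/ml) was added for 4 h at 37°C and formazan dissolved in DMSO. OD read at 570 nm. Growth inhibition = 1 − (OD treated/OD control); at least three independent experiments.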

HT-29 = assay: Growth inhibition of human HT-29 cells at 10 uM incubated for 24 hrs by MTT assay relative to control; format: functional; conditions: read-out: GI; in short: as §1
CAKI-1 [2] = assay: Antiproliferative activity against human CAKI-1 cells assessed as cell growth inhibition incubated for 24 hrs by MTT assay; format: functional, cell-based; conditions: CAKI-1, 24 h
KG-1 = assay: Growth inhibition of human KG-1 cells at 10 uM incubated for 24 hrs by MTT assay relative to control; format: functional; conditions: KG-1, 24 h; in short: as §1
[3] = molecular target: T1, Protein deacetylase HDAC6 (Homo sapiens, UniProt Q9UBN7); assay: Inhibition of human full-length recombinant HDAC6 preincubated for 5 mins followed by HDAC substrate addition and further incubated for 45 mins by fluorescence microplate reader assay
T1 sequence (Q9UBN7 whole entry): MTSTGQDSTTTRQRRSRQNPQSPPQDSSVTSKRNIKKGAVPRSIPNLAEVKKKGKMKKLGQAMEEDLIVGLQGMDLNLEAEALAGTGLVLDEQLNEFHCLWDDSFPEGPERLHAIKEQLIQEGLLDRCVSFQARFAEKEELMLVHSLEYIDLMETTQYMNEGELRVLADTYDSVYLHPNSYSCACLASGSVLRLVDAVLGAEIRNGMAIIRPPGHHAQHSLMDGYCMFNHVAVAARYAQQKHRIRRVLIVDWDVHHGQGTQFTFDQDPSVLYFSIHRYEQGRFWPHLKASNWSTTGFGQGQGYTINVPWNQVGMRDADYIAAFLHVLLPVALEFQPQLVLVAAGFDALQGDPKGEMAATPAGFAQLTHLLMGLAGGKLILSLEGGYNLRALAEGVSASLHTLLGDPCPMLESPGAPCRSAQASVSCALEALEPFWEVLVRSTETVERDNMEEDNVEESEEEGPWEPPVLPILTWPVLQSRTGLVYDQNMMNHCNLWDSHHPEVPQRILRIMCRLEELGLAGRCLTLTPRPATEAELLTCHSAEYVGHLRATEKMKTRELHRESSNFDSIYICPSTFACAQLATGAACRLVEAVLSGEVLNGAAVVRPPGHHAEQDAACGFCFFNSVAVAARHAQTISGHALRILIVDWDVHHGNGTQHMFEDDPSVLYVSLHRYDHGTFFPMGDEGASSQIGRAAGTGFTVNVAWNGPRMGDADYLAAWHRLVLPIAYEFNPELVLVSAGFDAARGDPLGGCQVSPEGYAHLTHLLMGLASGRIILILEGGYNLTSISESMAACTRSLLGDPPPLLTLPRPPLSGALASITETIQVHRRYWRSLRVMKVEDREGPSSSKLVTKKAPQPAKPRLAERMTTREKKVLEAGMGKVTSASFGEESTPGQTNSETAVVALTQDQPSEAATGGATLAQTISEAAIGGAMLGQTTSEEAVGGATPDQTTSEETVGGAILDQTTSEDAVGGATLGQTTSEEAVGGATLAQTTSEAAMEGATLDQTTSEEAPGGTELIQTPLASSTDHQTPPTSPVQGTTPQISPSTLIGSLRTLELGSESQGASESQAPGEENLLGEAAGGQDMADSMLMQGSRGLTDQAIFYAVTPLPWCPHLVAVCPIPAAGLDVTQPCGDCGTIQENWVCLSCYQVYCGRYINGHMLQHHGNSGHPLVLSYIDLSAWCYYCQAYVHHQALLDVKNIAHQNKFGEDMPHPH

CAKI-1 [4] = assay: Growth inhibition of human CAKI-1 cells at 10 uM incubated for 24 hrs by MTT assay relative to control; format: functional; conditions: read-out: GI; in short: as §1
K562 = assay: Growth inhibition of human K562 cells at 10 uM incubated for 24 hrs by MTT assay relative to control; format: functional; conditions: read-out: GI; in short: as §1
HCT-116 = assay: Growth inhibition of human HCT-116 cells at 10 uM incubated for 24 hrs by MTT assay relative to control; format: functional; conditions: read-out: GI; in short: as §1
Histone deacetylase 2 [5] = molecular target: T2, Histone deacetylase 2 (Homo sapiens, UniProt Q92769); assay: Inhibition of human full-length recombinant HDAC2 preincubated for 5 mins followed by HDAC substrate addition and further incubated for 45 mins by fluorescence microplate reader assay
Histone deacetylase 1 = Histone deacetylase 1 (Homo sapiens, UniProt Q13547); assay: Inhibition of human full-length recombinant HDAC1 preincubated for 5 mins followed by HDAC substrate addition and further incubated for 45 mins by fluorescence microplate reader assay
Focal adhesion kinase 1 [6] = molecular target: T3, Focal adhesion kinase 1 (Homo sapiens, UniProt Q05397); assay: Inhibition of FAK (unknown origin) by FRET-based Z'-Lyte assay
In short: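 Recombinant FAK kinase activity measured with the FRET-based Z'-LYTE format; the same platform was used for a kinase panel (FAK, FLT, FRK, IGF-1R, BTK). IC50 values determined.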
Target sequence in this assay (Q05397 whole entry): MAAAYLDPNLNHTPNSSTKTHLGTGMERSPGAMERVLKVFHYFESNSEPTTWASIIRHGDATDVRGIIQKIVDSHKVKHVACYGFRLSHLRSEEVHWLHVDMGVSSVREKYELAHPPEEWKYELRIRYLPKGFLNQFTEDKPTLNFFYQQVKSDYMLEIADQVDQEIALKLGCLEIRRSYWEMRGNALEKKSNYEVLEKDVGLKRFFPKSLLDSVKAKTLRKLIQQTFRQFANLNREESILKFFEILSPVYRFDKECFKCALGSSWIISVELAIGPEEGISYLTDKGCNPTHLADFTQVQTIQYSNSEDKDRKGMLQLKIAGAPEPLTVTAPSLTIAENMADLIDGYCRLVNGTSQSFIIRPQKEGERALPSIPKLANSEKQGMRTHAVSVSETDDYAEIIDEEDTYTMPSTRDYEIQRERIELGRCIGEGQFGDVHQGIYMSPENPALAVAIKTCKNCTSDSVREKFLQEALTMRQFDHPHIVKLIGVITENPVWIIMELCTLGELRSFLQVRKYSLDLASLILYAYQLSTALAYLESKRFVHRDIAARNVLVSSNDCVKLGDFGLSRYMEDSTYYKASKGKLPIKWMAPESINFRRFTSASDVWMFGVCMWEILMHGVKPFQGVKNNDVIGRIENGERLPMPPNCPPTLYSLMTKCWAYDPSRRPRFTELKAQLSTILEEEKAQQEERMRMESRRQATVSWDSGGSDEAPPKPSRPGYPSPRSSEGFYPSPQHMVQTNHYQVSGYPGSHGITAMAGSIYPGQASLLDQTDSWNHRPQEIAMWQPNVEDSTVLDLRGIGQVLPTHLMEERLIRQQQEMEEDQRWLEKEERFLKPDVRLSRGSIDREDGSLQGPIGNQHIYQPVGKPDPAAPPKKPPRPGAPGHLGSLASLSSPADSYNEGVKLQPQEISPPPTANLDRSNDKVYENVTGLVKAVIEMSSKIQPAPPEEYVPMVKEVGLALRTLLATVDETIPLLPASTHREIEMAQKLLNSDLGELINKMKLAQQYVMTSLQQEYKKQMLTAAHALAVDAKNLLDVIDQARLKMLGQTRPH

A498 [7] = assay: Antiproliferative activity against human A498 cells assessed as cell growth inhibition incubated for 24 hrs by MTT assay; format: functional, cell-based; conditions: A498, 24 h
Histone deacetylase 3 = Histone deacetylase 3 (Homo sapiens, UniProt O15379); assay: Inhibition of human full-length recombinant HDAC3 preincubated for 5 mins followed by HDAC substrate addition and further incubated for 45 mins by fluorescence microplate reader assay
Histone deacetylase 8 = molecular target: T4, Histone deacetylase 8 (Homo sapiens, UniProt Q9BY41); assay: Inhibition of human full-length recombinant C-terminal His-tagged HDAC8 expressed in baculovirus infected Sf9 insect cells preincubated for 5 mins followed by HDAC substrate addition and further incubated for 45 mins by fluorescence microplate reader assay
T4 sequence (Q9BY41 whole entry): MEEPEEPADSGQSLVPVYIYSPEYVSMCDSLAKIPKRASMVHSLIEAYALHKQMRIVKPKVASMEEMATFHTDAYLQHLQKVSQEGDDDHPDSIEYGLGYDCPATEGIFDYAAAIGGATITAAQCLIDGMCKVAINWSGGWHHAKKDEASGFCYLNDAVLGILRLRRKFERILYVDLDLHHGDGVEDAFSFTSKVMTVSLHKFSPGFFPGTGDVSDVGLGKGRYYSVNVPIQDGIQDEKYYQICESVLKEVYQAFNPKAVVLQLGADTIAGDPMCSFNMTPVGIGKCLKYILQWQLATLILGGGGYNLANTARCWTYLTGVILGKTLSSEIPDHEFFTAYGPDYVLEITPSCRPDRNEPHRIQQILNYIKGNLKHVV

Focal adhesion kinase 1 [8] = molecular target: T3, Focal adhesion kinase 1; assay: Inhibition of FAK in human A498 cells assessed as reduction in FAK phosphorylation by Western blot analysis; format: cell-based
In short: (§2)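 40 μg protein (Bradford) resolved by SDS-PAGE, transferred to PVDF, blocked 1 h in milk or BSA. Primary antibody overnight, HRP secondary 1 h, ECL detection; β-actin as loading control.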
Target sequence in this assay (Q05397 2-1052 limits assumed): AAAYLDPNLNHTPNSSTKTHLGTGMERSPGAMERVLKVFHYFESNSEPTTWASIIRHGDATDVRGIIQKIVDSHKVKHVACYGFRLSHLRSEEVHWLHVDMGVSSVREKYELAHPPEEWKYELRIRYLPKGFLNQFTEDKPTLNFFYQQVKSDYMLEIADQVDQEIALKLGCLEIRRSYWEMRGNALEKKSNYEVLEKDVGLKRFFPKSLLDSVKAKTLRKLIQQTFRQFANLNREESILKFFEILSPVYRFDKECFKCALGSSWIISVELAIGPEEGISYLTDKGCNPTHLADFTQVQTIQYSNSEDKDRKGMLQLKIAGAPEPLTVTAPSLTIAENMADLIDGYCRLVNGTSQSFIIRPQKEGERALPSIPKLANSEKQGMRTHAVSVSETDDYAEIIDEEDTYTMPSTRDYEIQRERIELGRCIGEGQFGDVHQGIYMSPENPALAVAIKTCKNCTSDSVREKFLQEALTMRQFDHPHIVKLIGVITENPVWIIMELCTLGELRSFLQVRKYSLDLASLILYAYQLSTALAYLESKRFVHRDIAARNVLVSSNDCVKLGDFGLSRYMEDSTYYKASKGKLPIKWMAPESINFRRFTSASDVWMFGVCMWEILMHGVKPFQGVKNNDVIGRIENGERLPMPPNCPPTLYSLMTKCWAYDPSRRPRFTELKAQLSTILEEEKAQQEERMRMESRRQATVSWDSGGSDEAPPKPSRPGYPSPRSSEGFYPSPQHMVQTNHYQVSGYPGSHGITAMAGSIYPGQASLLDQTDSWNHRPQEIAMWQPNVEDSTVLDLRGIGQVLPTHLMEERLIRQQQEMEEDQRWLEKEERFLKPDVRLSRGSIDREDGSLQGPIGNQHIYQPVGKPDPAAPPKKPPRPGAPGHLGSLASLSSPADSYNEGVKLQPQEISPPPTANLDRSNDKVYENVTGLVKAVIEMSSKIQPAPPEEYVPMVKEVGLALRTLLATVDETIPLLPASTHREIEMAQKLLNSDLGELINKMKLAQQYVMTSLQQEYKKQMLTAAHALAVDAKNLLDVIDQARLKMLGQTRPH

Histone deacetylase 2 [9] = molecular target: T2, Histone deacetylase 2; assay: Inhibition of HDAC2 in human A498 cells assessed as reduction in HDAC2 expression by Western blot analysis; format: cell-based; in short: as §2
Focal adhesion kinase 1 [10] = molecular target: T3, Focal adhesion kinase 1; assay: Inhibition of FAK in human CAKI-1 cells assessed as reduction in FAK phosphorylation by Western blot analysis; format: cell-based; in short: as §2
Target sequence in this assay (Q05397 2-1052 limits assumed): as above

Histone deacetylase 2 [11] = molecular target: T2, Histone deacetylase 2; assay: Inhibition of HDAC2 in human CAKI-1 cells assessed as reduction in HDAC2 expression by Western blot analysis; format: cell-based; in short: as §2

T2 sequence (Q92769 whole entry): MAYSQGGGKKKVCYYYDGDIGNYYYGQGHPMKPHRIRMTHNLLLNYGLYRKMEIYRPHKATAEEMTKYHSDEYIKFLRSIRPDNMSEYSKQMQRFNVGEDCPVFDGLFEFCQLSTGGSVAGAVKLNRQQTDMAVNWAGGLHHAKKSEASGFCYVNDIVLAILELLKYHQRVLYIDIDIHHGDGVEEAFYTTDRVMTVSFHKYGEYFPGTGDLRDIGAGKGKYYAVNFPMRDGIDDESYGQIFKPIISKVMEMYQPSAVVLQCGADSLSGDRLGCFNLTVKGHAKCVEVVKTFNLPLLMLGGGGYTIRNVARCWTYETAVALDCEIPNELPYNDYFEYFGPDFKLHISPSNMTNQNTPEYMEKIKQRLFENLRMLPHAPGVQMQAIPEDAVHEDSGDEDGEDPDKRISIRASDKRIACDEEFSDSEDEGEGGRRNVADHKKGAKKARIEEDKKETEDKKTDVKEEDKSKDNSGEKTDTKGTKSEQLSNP
Histone deacetylase 3, sequence (O15379 whole entry): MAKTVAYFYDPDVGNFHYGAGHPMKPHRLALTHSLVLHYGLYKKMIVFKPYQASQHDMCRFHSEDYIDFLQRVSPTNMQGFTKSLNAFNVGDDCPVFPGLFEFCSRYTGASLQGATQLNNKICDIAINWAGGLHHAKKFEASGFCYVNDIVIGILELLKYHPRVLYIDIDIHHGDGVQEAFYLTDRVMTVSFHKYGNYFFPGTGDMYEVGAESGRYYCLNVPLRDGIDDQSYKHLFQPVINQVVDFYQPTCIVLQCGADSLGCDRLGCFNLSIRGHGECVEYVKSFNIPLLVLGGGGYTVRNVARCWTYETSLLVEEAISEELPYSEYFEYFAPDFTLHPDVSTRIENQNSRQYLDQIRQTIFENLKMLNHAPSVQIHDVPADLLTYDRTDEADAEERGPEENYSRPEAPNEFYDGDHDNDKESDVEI
Histone deacetylase 1, sequence (Q13547 whole entry): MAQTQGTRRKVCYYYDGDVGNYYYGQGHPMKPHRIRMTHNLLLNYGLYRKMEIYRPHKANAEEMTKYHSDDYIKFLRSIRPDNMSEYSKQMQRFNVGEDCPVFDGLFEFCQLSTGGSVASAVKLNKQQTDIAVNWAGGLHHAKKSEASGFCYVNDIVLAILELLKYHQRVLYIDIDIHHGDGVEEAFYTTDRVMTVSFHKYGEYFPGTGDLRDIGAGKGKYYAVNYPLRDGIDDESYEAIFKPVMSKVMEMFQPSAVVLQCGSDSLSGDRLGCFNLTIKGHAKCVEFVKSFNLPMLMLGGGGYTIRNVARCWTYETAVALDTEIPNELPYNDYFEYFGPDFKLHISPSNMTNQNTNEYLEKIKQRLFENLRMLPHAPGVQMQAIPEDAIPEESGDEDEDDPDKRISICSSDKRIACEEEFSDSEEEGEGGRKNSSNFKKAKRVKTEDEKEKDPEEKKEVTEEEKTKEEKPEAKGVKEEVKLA

| Structure (SMILES) | inhibition of growth at 10 µM (A498 [1]) [%] | inhibition of growth at 10 µM (HT-29) [%] | IC50 (CAKI-1 [2]) [µM] | inhibition in vitro at 10 µM (KG-1) [%] | IC50 [3] [µM] | inhibition of growth at 10 µM (CAKI-1 [4]) [%] | inhibition of growth at 10 µM (K562) [%] | inhibition of growth at 10 µM (HCT-116) [%] | IC50 (Histone deacetylase 2 [5]) [µM] | IC50 (Histone deacetylase 1) [µM] | IC50 (Focal adhesion kinase 1 [6]) [µM] | IC50 (A498 [7]) [µM] | IC50 (Histone deacetylase 3) [µM] | IC50 (Histone deacetylase 8) [µM] | inhibition (Focal adhesion kinase 1 [8]) | inhibition (Histone deacetylase 2 [9]) | inhibition (Focal adhesion kinase 1 [10]) | inhibition (Histone deacetylase 2 [11]) |
| --- | --- | --- | --- | --- | --- | --- | --- | --- | --- | --- | --- | --- | --- | --- | --- | --- | --- | --- |
| Cn1c(SCc2ccc(C(=O)Nc3ccccc3N)cc2)nnc1-c1ccncc1 | 55.6 | 47.9 | 6.97 | 24.1 | 11 | 75.2 | 54.1 | 18 | 13 | 7.64 | 0.0531 | 9.34 | 71.1 | 7.85 |  |  |  |  |
| CCn1c(SCc2ccc(C(=O)Nc3ccccc3N)cc2)nnc1-c1ccncc1 | 1.18 | 1.22 | 80.7 | 5.91 | > 300 | 12.1 | 8.67 | 1.85 | 40.1 | > 300 | 0.112 | 124 | > 300 | > 300 |  |  |  |  |
| C=CCn1c(SCCCCCC(=O)O)nnc1-c1ccncc1 | 11.4 | 21.2 | 164 | 15.4 | > 300 | 3.25 | 2.95 | 16.2 | 10.1 | 98.2 | 0.124 | 85.3 | 246 | > 300 |  |  |  |  |
| O=C(NO)c1ccc(CSc2nnc(-c3ccncc3)n2-c2ccccc2)cc1 | 56.9 | 42.7 | 7.13 | 50.9 | 6.93 | 61.9 | 39.1 | 29.3 | 9.76 | 15 | 0.0224 | 8.76 | 18 | 12.8 |  |  |  |  |
| Cn1c(SCCCCCC(=O)Nc2ccccc2N)nnc1-c1ccncc1 | 45.3 | 71.4 | 9.87 | 63.1 | 14.2 | 50.8 | 44.9 | 54.4 | 14.4 | 40.2 | 0.0571 | 13.4 | 84.1 | 7.28 |  |  |  |  |
| C=CCn1c(SCCCCCC(=O)Nc2ccccc2N)nnc1-c1ccncc1 | 97.7 | 95.5 | 1.34 | 94.2 | 9.79 | 95.4 | 86.4 | 90.5 | 1.4 | 31 | 0.0143 | 1.19 | 11 | 5.86 | Active | Active | Active | Active |
| C=CCn1c(SCc2ccc(C(=O)NO)cc2)nnc1-c1ccncc1 | 44.9 | 25.3 | 9.56 | 62 | 9.86 | 50.2 | 36.1 | 44.1 | 11.2 | 19.6 | 0.0461 | 13.2 | 20.7 | 28.4 |  |  |  |  |
